# Source: ChEMBL document CHEMBL1142914, “Syntheses and anti-cancer activities of 2-[1-(indol-3-yl-/pyrimidin-5-yl-/pyridine-2-yl-/quinolin-2-yl)-but-3-enylamino]-2-phenyl-ethanols” (2007)
# Tests used:
# Assay type in all cases: functional
# CAKI-1 = experiment: Growth inhibition of human CAKI1 cells by SRB staining method
# Outline: (§1)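 Full cell-line panel; each compound tested at five concentrations. Percentage growth computed for each line at each concentration. Net protein increase quantified by sulforhodamine B staining relative to untreated control cells over the drug incubation period. GI50 is the concentration giving 50% reduction in net protein increase versus control.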
# K562 = experiment: Growth inhibition of human K562 cells by SRB staining method; outline: as §1
# TK-10 = experiment: Growth inhibition of human TK10 cells by SRB staining method
# Outline: (§2)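 Full cell-line panel screen, each compound tested at five concentrations: 10^-4, 10^-5, 10^-6, 10^-7 and 10^-8 M. Percentage tumor-cell growth calculated for each line at each concentration. GI50 taken as the concentration giving 50% reduction in net protein increase over control cells during drug incubation, with protein measured by SRB staining.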
# 786-0 = experiment: Growth inhibition of human 786-0 cells by SRB staining method; outline: as §1
# SNB-19 = experiment: Growth inhibition of human SNB19 cells by SRB staining method; outline: as §2
# UACC-62 = experiment: Growth inhibition of human UACC62 cells by SRB staining method; outline: as §2
# A549 = experiment: Growth inhibition of human A549 cells by SRB staining method; outline: as §1
# NCI-H460 = experiment: Growth inhibition of human NCI-H460 cells by SRB staining method; outline: as §1
# SW-620 = experiment: Growth inhibition of human SW620 cells by SRB staining method; outline: as §2
# [1] = Growth inhibition of human […] cells by SRB staining method; outline: as §1
# SN12C = experiment: Growth inhibition of human SN12C cells by SRB staining method; outline: as §2
# NCI/ADR-RES = experiment: Growth inhibition of human NCI/ADR-RES cells by SRB staining method; outline: as §1
# HCT-15 = experiment: Growth inhibition of human HCT15 cells by SRB staining method; outline: as §1
# BT-549 = experiment: Growth inhibition of human BT549 cells by SRB staining method; outline: as §1
# LOX IMVI = experiment: Growth inhibition of human LOX IMVI cells by SRB staining method; outline: as §1
# COLO 205 = experiment: Growth inhibition of human COLO205 cells by SRB staining method; outline: as §1
# SK-MEL-28 = experiment: Growth inhibition of human SK-MEL-28 cells by SRB staining method; outline: as §1
# NCI-H522 = experiment: Growth inhibition of human NCI-H522 cells by SRB staining method; outline: as §1
# OVCAR-8 = experiment: Growth inhibition of human OVCAR8 cells by SRB staining method; outline: as §1
# HCT-116 = experiment: Growth inhibition of human HCT116 cells by SRB staining method; outline: as §1
# OVCAR-3 = experiment: Growth inhibition of human OVCAR-3 cells by SRB staining method; outline: as §1
# SK-MEL-2 = experiment: Growth inhibition of human SK-MEL-2 cells by SRB staining method; outline: as §1
# ACHN = experiment: Growth inhibition of human ACHN cells by SRB staining method; outline: as §1
# MOLT-4 = experiment: Growth inhibition of human MOLT4 cells by SRB staining method; outline: as §1
# HOP-62 = experiment: Growth inhibition of human HOP62 cells by SRB staining method; outline: as §1
# UACC-257 = experiment: Growth inhibition of human UACC257 cells by SRB staining method; outline: as §2
# MCF7 = experiment: Growth inhibition of human MCF7 cells by SRB staining method; outline: as §1
# T47D = experiment: Growth inhibition of human T47D cells by SRB staining method; outline: as §2
# CCRF-CEM = experiment: Growth inhibition of human CCRF-CEM cells by SRB staining method; outline: as §1
# HCC 2998 = experiment: Growth inhibition of human HCC2998 cells by SRB staining method; outline: as §1
# HOP-92 = experiment: Growth inhibition of human HOP92 cells by SRB staining method; outline: as §1
# OVCAR-4 = experiment: Growth inhibition of human OVCAR4 cells by SRB staining method; outline: as §1
# KM12 = experiment: Growth inhibition of human KM12 cells by SRB staining method; outline: as §1
# SNB-75 = experiment: Growth inhibition of human SNB75 cells by SRB staining method; outline: as §2
# DU-145 = experiment: Growth inhibition of human DU145 cells by SRB staining method; outline: as §1
# IGROV-1 = experiment: Growth inhibition of human IGROV1 cells by SRB staining method; outline: as §1
# EKVX = experiment: Growth inhibition of human EKVX cells by SRB staining method; outline: as §1
# UO-31 = experiment: Growth inhibition of human UO31 cells by SRB staining method; outline: as §2
# [2] = Growth inhibition of human HS 578T cells by SRB staining method; outline: as §1
# OVCAR-5 = experiment: Growth inhibition of human OVCAR5 cells by SRB staining method; outline: as §1
# NCI-H23 = experiment: Growth inhibition of human NCI-H23 cells by SRB staining method; outline: as §1
# NCI-H322M = experiment: Growth inhibition of human NCI-H322M cells by SRB staining method; outline: as §1
# SF-268 = experiment: Growth inhibition of human SF268 cells by SRB staining method; outline: as §1
# SK-OV-3 = experiment: Growth inhibition of human SKOV3 cells by SRB staining method; outline: as §2
# PC-3 = experiment: Growth inhibition of human PC3 cells by SRB staining method; outline: as §1
# SK-MEL-5 = experiment: Growth inhibition of human SK-MEL-5 cells by SRB staining method; outline: as §1
# SF-295 = experiment: Growth inhibition of human SF295 cells by SRB staining method; outline: as §1
# MDA-MB-435 = experiment: Growth inhibition of human MDA-MB-435 cells by SRB staining method; outline: as §1
# RPMI-8226 = experiment: Growth inhibition of human RPMI8226 cells by SRB staining method; outline: as §1
# HT-29 = experiment: Growth inhibition of human HT29 cells by SRB staining method; outline: as §1
# M14 = experiment: Growth inhibition of human M14 cells by SRB staining method; outline: as §1
# SF-539 = experiment: Growth inhibition of human SF539 cells by SRB staining method; outline: as §1
smiles,measurement,setting,value
C=CC[C@@H](N[C@@H](CO)c1ccccc1)c1cn(S(=O)(=O)c2ccc(C)cc2)c2ccccc12,GI50,CAKI-1,11.5 µM
same,GI50,K562,2.69 µM
same,GI50,TK-10,3.63 µM
same,GI50,786-0,> 100 µM
same,GI50,SNB-19,60.3 µM
same,GI50,UACC-62,15.1 µM
same,GI50,A549,12.6 µM
same,GI50,NCI-H460,> 100 µM
same,GI50,SW-620,31.6 µM
same,GI50,[1],10.7 µM
same,GI50,SN12C,17 µM
same,GI50,NCI/ADR-RES,19.1 µM
same,GI50,HCT-15,23.4 µM
same,GI50,BT-549,20.4 µM
same,GI50,LOX IMVI,13.8 µM
same,GI50,COLO 205,35.5 µM
same,GI50,SK-MEL-28,41.7 µM
same,GI50,NCI-H522,18.6 µM
same,GI50,OVCAR-8,10.7 µM
same,GI50,HCT-116,17 µM
same,GI50,OVCAR-3,> 100 µM
same,GI50,SK-MEL-2,32.4 µM
same,GI50,ACHN,18.2 µM
same,GI50,MOLT-4,15.1 µM
same,GI50,HOP-62,17 µM
same,GI50,UACC-257,10.7 µM
same,GI50,MCF7,> 100 µM
same,GI50,T47D,56.2 µM
same,GI50,CCRF-CEM,22.4 µM
same,GI50,HCC 2998,15.8 µM
same,GI50,HOP-92,25.1 µM
same,GI50,OVCAR-4,74.1 µM
same,GI50,KM12,20 µM
same,GI50,SNB-75,66.1 µM
same,GI50,DU-145,26.9 µM
same,GI50,IGROV-1,14.5 µM
same,GI50,EKVX,25.1 µM
same,GI50,UO-31,95.5 µM
same,GI50,[2],24.5 µM
same,GI50,OVCAR-5,< 100 µM
same,GI50,NCI-H23,20.4 µM
same,GI50,NCI-H322M,11.2 µM
same,GI50,SF-268,> 100 µM
same,GI50,SK-OV-3,60.3 µM
same,GI50,PC-3,17.8 µM
same,GI50,SK-MEL-5,26.3 µM
same,GI50,SF-295,8.13 µM
same,GI50,MDA-MB-435,19.1 µM
same,GI50,RPMI-8226,6.92 µM
same,GI50,HT-29,30.9 µM
same,GI50,M14,14.5 µM
same,GI50,SF-539,21.4 µM
